# Experimental data from different studies.
# Compare with care: the assays were run in different laboratories.
# Target: High affinity nerve growth factor receptor (NTRK1, Homo sapiens, UniProt P04629)
SMILES,assay,setting,measurement,result
O=C(Nc1ccc2[nH]ncc2c1)c1cccc(NC(=S)Nc2ccc(F)cc2F)c1,"enzyme activity, inhibitor, FRET",1 µM,inhibition,67.3%
Cc1cc(NC(=O)c2cccc3cc(-c4cccc5[nH]nc(N)c45)ccc23)ccc1F,"enzyme activity, inhibitor",0.1 µM,activity vs control,121%
Nc1ncnc2occ(-c3ccc(NC(=O)Nc4cc(C(F)(F)F)ccc4F)cc3)c12,cell-free assay,20 µM,remaining signal,0%
O=C(Nc1ccc2[nH]ncc2c1)c1cccc(NC(=S)Nc2cc(C(F)(F)F)cc(C(F)(F)F)c2)c1,"enzyme activity, inhibitor, FRET",1 µM,inhibition,51.3%
CS(=O)(=O)N1CCCC(NC(=O)[C@H](CCC2CCCCC2)NC(=O)c2ccc(CNc3ncnc4c3nnn4-c3ccccc3)cc2)C1 (stereo partly drawn),"cell-free assay, competition with immobilised ligand",0.1 µM,remaining binding,100%
O=C(Nc1ccc(Br)cc1)Nc1cccc(C(=O)Nc2ccc3[nH]ncc3c2)c1,"enzyme activity, inhibitor, FRET",1 µM,inhibition,50.5%
COc1ccc2c(c1)O[C@H](c1ccc(OC)c(OC)c1)C[C@@H]2NC(=O)C1(c2ccc3c(c2)OC(F)(F)O3)CC1,"cell-free assay, competition with immobilised ligand",1 µM,remaining binding,100%
Oc1cccc(-c2nc(N3CCOCC3)c3oc4ncccc4c3n2)c1,"enzyme activity, inhibitor",10 µM,remaining activity,93%
CC(=O)N1CCC(c2ccc(C(=O)NC(=N)N)cc2C(F)(F)F)CC1,"cell-free assay, competition with immobilised ligand",1 µM,remaining binding,100%
O=C(Nc1cccc(F)c1)Nc1cccc(C(=O)Nc2ccc3[nH]ncc3c2)c1,"enzyme activity, inhibitor, FRET",1 µM,inhibition,51.3%
CC(C)(O)[C@H]1CC[C@H](Nc2ccc3ncc(-c4cccc(C(F)(F)F)c4)n3n2)CC1,"enzyme activity, inhibitor",1 µM,remaining activity,21.9%
FC(F)(F)Oc1cccc(-c2cnc3ccc(-c4ccncc4)nn23)c1,"enzyme activity, inhibitor, radiometric",1 µM,activity vs control,16%
CCCOc1ccc(OC)c(F)c1C(=O)c1ccc(C(=O)N[C@@H]2CNC[C@H]2NC(=O)c2ccc3[nH]ncc3c2)cc1,"enzyme activity, inhibitor",10 µM,remaining activity,46%
Cc1cnc(NC2CCOCC2)nc1-n1cnc(C(=O)NC(CN)c2cc(F)cc(Cl)c2)c1 (stereo not drawn),"enzyme activity, inhibitor, radiometric",1 µM,remaining activity,100%
Cc1ccc(C(=O)Nc2ccc(CN3CCN(C)CC3)c(C(F)(F)F)c2)cc1C#Cc1cnc2cccnn12,cell-free assay,23.5 nM,remaining signal,26%
O=C(Nc1cnn(-c2csc(C(=O)NC3COC3)c2)c1)Nc1ccccc1Cl,"enzyme activity, inhibitor",5 µM,remaining activity,100%
C[C@@H]1CCN(C(=O)CC#N)C[C@@H]1N(C)c1ncnc2[nH]ccc12,cell-free assay,0.5 µM,remaining signal,94.1%
C[C@@H]1CN(c2cc(-c3n[nH]c4ccc(OC5(C)CC5)cc34)ncn2)C[C@H](C)O1,"cell-free assay, competition with immobilised ligand",0.1 µM,remaining binding,73%
CCN(CC)CCNC(=O)c1c(C)[nH]c(/C=C2\C(=O)Nc3ccc(F)cc32)c1C,"enzyme activity, inhibitor",0.1 µM,remaining activity,19%
N#CCCc1ccc2c(c1)-c1[nH]c3ccc([N+](=O)[O-])cc3c1CC(=O)N2,cell-free assay,0.5 µM,remaining signal,115%
CN([C@@H]1CCc2c(CC(=O)O)c3cc(S(C)(=O)=O)ccc3n2C1)S(=O)(=O)c1ccc(F)cc1,"cell-free assay, competition with immobilised ligand",1 µM,remaining binding,100%
CC(C)(C)c1nc(-c2cccc(NS(=O)(=O)c3c(F)cccc3F)c2F)c(-c2ccnc(N)n2)s1,"enzyme activity, inhibitor, radiometric",1 µM,remaining activity,78%
O=C(Nc1cccc(Cl)c1)Nc1cccc(C(=O)Nc2ccc3[nH]ncc3c2)c1,"enzyme activity, inhibitor, FRET",1 µM,inhibition,47.4%
COc1cc(/C=C/C(=O)CC(=O)/C=C/c2ccc(O)c(OC)c2)ccc1O,"enzyme activity, inhibitor",1 µM,activity vs control,93%
Cc1c(NC(=O)c2cc(C(N)=O)nc3cc(F)ccc23)c(C(F)(F)F)nn1Cc1ccc(C#N)cc1,"cell-free assay, competition with immobilised ligand",1 µM,remaining binding,83%
O=C(Nc1ccc(F)cc1)Nc1cccc(C(=O)Nc2ccc3[nH]ncc3c2)c1,"enzyme activity, inhibitor, FRET",1 µM,inhibition,63.2%
O=C(NCc1ncc(C(F)(F)F)cc1Cl)c1ccc2c(c1)C1(CCS(=O)(=O)CC1)[C@@H](C1CC1)N2S(=O)(=O)c1ccc(F)cc1,"cell-free assay, competition with immobilised ligand",1 µM,remaining binding,75%
Cc1[nH]c(/C=C2\C(=O)Nc3ccc(F)cc32)c(C)c1C(=O)N[C@H]1CCN(C(=O)N(C)C)C1,"enzyme activity, inhibitor",0.1 µM,remaining activity,34%
CCCOc1ccc([C@H]2[C@H](C(=O)O)[C@@H](c3ccc4c(c3)OCO4)CN2CC(=O)Nc2c(CC)cccc2CC)cc1,"cell-free assay, competition with immobilised ligand",1 µM,remaining binding,84%
COc1cc(Nc2cnc(C#N)c(O[C@H](C)CN(C)C)n2)ncc1-c1cnn(C)c1,"enzyme activity, inhibitor, radiometric",10 µM,remaining activity,28%
